Assay [1] relates to Enterococcus faecium. The assay can be described thus: Minimum inhibitory activity against Enterococcus faecium OC3312. The assay is classed as functional. The method in brief: (§1)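 MIC by NCCLS broth microdilution. Strains are ATCC and clinical isolates, including methicillin-resistant S. aureus.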
Assay [2] deals with Enterococcus faecalis. Kind of assay: Minimum inhibitory activity against Enterococcus faecalis OC3041. The assay is classed as functional. The procedure, abridged: as §1
Assay [3] concerns Enterococcus faecalis. The assay can be described thus: Activity of the VanS/VanR TCS in Enterococcus faecalis OC3364; +{i} indicate induced overexpression of luciferase specific activity. Format: functional, organism-based. The method in brief:
(§2)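 E. faecalis OC3364 (JH2-derived) carries vanR vanS and a vanH-luc fusion on separate plasmids. […] OD600 was read every 30 min. At 2 h, cells were lysed by 10 min shaking in an equal volume of Genepol X-80 mix. Luciferase RLU was read with ATP, coenzyme A and luciferin. Specific activity (RLU/OD600) was compared with an untreated control.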

The test system of assay [4] is Staphylococcus aureus. Kind of assay: Minimum inhibitory activity against Staphylococcus aureus ATCC 29213. Format: functional. The method in brief: as §1
For assay [5], the system named is Staphylococcus aureus. Kind of assay: Minimum inhibitory activity against methicillin resistant Staphylococcus aureus (MRSA) OC2089. Format: functional. The method in brief:
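Broth microdilution MIC following NCCLS methods for aerobically growing bacteria.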

Assay [6] has as its target T1, KinA/Spo0F (sporulation kinase A/sporulation initiation phosphotransferase F) (Bacillus subtilis (strain 168), UniProt P06628+P16497).
T1 sequence (P06628 whole entry): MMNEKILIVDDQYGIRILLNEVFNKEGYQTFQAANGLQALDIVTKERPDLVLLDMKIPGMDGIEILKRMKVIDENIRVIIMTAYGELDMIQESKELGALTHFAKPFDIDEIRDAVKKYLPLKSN
T1 sequence (P16497 whole entry): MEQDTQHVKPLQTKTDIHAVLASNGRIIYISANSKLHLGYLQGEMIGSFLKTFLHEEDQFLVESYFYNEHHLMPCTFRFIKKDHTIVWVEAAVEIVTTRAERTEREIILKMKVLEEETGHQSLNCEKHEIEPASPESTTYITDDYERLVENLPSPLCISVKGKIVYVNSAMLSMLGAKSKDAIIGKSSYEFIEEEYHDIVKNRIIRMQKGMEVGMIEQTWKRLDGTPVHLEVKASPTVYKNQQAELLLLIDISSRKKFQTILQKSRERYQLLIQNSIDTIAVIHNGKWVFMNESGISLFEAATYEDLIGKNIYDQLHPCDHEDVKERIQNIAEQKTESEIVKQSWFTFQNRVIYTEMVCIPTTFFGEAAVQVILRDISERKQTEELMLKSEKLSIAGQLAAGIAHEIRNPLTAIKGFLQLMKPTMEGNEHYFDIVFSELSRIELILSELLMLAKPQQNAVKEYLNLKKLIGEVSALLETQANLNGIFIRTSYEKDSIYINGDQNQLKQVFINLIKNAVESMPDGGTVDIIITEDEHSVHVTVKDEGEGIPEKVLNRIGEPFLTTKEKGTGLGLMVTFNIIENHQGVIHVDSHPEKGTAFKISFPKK
The assay can be described thus: Inhibition of autophosphorylation of the two-component signal transduction system kinase was measured using the KinA/Spo0F regulatory system of Bacillus subtilis. The assay is classed as functional.

Assay [7] relates to Enterococcus faecalis. The assay can be described thus: Percentage of specific activity relative to untreated control at a concentration allowing 80% growth. Format: functional. The method in brief:
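OD600 is followed every 30 min. Luciferase RLU/OD600 is measured 2 h after induction. The value is specific activity as a percentage of untreated control, taken at the compound concentration allowing 80% growth.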

Assay [8] deals with Enterococcus faecalis. The assay can be described thus: Activity of the VanS/VanR TCS in Enterococcus faecalis OC3364; + indicate decrease of the luciferase specific activity relative to an untreated control. The assay is classed as functional, organism-based. The method in brief: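 Reporter assay in Enterococcus faecalis OC3364 (from JH2) carrying vanR vanS and a Φ(vanH-luc) fusion on separate plasmids. […] OD600 is read every 30 min. At 2 h cells are lysed and luciferase RLU is read with ATP, coenzyme A and luciferin. Specific activity = RLU/OD600, compared with an untreated control.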

Assay [9] concerns Staphylococcus aureus. Kind of assay: Minimum inhibitory activity against Staphylococcus aureus MRSA OC2089. The assay is classed as functional. The procedure, abridged: as §1
Assay [10] deals with Enterococcus faecalis. Kind of assay: Activity of the VanS/VanR TCS in Enterococcus faecalis OC3364; -{i} indicate over-expression of luciferase in both strains. Format: functional, organism-based. The procedure, abridged:
as §2

The subject of assay [11] is Enterococcus faecalis. Kind of assay: Activity of the VanS/VanR TCS in Enterococcus faecalis OC3364; +{i} indicate induced over-expression of luciferase specific activity. Format: functional, organism-based. The method in brief: as §2

As a reminder, the MIC is the least concentration at which growth counts as inhibited. Low values mean inhibition by little substance, high ones a need for much substance. The IC50 is the concentration that inhibits the measured activity by half.

Converted amounts (≈) assume the structure as drawn. The source made the active and inactive calls. The calls are words filed in the database; no cut-off is given here.

Take `O=C(Nc1ccc(Cl)c(Cl)c1)c1cc(Cl)cc(Cl)c1O` [3,3',4',5-TETRACHLOROSALICYLANILIDE]: the MIC stood at 1 µg/mL (≈ 2.85 µM) in [1], 0.5 µg/mL (≈ 1.42 µM) in assay [2], 0.5 µg/mL (≈ 1.42 µM) in assay [4] and 0.25 µg/mL (≈ 0.712 µM) in assay [5]. For the same molecule, the result in [3] was Active.
Consider `O=C(Nc1ccc(Cl)c(Cl)c1)c1cc(Cl)ccc1O`, for which the 50% inhibitory concentration (IC50) in [6] was greater than 500 µM.
Take `O=C(Nc1ccc(Cl)c(Cl)c1)c1cc(I)cc(I)c1O`: the IC50 in [6] stood at 21 µM. The MIC in [1] was 0.5 µg/mL (≈ 0.936 µM); in assay [2] it was 0.5 µg/mL (≈ 0.936 µM); in assay [4] it was 1 µg/mL (≈ 1.87 µM); in assay [5], 0.25 µg/mL (≈ 0.468 µM). For the same molecule, the outcome in assay [3] was Active.
`O=C(Nc1ccc(Cl)c(Cl)c1)c1cc(C(F)(F)F)cc(C(F)(F)F)c1O` displayed an IC50 in assay [6] of 27 µM. Moreover, the MIC in assay [1] came out at 2 µg/mL (≈ 4.78 µM); in assay [2] it was 2 µg/mL (≈ 4.78 µM); in assay [4], 1 µg/mL (≈ 2.39 µM); in [5] it was 1 µg/mL (≈ 2.39 µM). For the same molecule, the outcome in assay [3] was Active.
`O=C(Nc1ccc(Cl)c(Cl)c1)c1cccc(O)c1O` had an IC50 in assay [6] of 9.5 µM. Further, the MIC amounted to 32 µg/mL (≈ 107 µM) in assay [1], 8 µg/mL (≈ 26.8 µM) in assay [2], 8 µg/mL (≈ 26.8 µM) in assay [4] and 8 µg/mL (≈ 26.8 µM) in assay [9]. In addition, the AG80 in [7] was 48%. Further, the outcome in [8] was Active.
In the case of `Cc1cc(C(CN)c2ccc(Cl)cc2)c(Cl)cc1NC(=O)c1cc(I)cc(I)c1O` (stereo not drawn), the IC50 in [6] was 86 µM.
Regarding `COc1cc(OC)c(O)c(C(=O)Nc2ccc(Cl)c(Cl)c2)c1`, the IC50 in [6] is greater than 500 µM.
In the case of `Cc1onc(-c2ccccc2)c1C(=O)N[C@@H]1C(=O)N2[C@@H]1SC(C)(C)[C@@H]2C(=O)O` [OXACILLIN], the MIC in assay [1] was greater than 64 µg/mL; in assay [2], 16 µg/mL (≈ 39.9 µM); in assay [4], 0.25 µg/mL (≈ 0.623 µM); in assay [9], greater than 64 µg/mL.
In turn, `Cc1cc(C(C#N)c2ccc(Cl)cc2)c(Cl)cc1NC(=O)c1cc(C(C)(C)C)cc(C(C)(C)C)c1O` (stereo not drawn) came in with an IC50 in [6] greater than 500 µM.
Still for that read-out and setting: in the case of `CC(C)(C)c1cc(C(=O)Nc2ccc(Cl)c(Cl)c2)c(O)c(C(C)(C)C)c1` it was greater than 500 µM.
The same measure, in the same setting: the value for `O=C(Nc1ccc(Cl)cc1)c1cc(Cl)cc(Cl)c1O` was 185 µM.
`Cc1cc(C(C#N)c2ccc(Cl)cc2)c(Cl)cc1NC(=O)c1cccc(O)c1O` (stereo not drawn) gave an IC50 in assay [6] of 2.8 µM. Besides, the MIC in assay [1], in assay [2], in assay [4] and in [9] was 16 µg/mL (≈ 37.4 µM) in each case. The molecule further had an AG80 in assay [7] of 66%. For the same molecule, in [8], the result was Active.
In turn, `Cc1cc(C(C#N)c2ccc(Cl)cc2)c(Cl)cc1NC(=O)c1cc(Cl)ccc1O` (stereo not drawn) returned an IC50 in assay [6] greater than 500 µM.
The same measure, in the same setting: the value for `Cc1cc(C(=O)c2ccc(Cl)cc2)c(Cl)cc1NC(=O)c1cc(I)cc(I)c1O` was greater than 500 µM.
As for `Cc1cc(C(C#N)c2ccc(Cl)cc2)c(Cl)cc1NC(=O)c1cc(I)cc(I)c1O` (stereo not drawn) [CLOSANTEL], the IC50 in assay [6] turned out to be 3.8 µM. Also, the MIC is 1 µg/mL (≈ 1.51 µM) in assay [1], 0.12 µg/mL (≈ 0.181 µM) in assay [2], 2 µg/mL (≈ 3.02 µM) in assay [4] and 1 µg/mL (≈ 1.51 µM) in assay [5]. This molecule also yielded an AG80 in [7] of 100%.
With `O=C(Nc1ccc([N+](=O)[O-])cc1)c1cc(Cl)cc(Cl)c1O`, the IC50 in assay [6] is greater than 500 µM. Moreover, the MIC in assay [1] was greater than 64 µg/mL; in assay [2], greater than 32 µg/mL; in assay [4], 4 µg/mL (≈ 12.2 µM); in assay [9] it was 4 µg/mL (≈ 12.2 µM).
In assay [6], `O=C(Nc1ccccc1)c1cc(Cl)cc(Cl)c1O` registered an IC50 greater than 500 µM. For the same molecule, the MIC came to 32 µg/mL (≈ 113 µM) in [1], 64 µg/mL (≈ 227 µM) in assay [2], 1 µg/mL (≈ 3.54 µM) in assay [4] and 4 µg/mL (≈ 14.2 µM) in assay [5].
In assay [6], `O=C(Nc1ccc(Cl)c(Cl)c1)c1cc(C(F)(F)F)ccc1O` displayed an IC50 greater than 500 µM.
In assay [1], `CN[C@H](CC(C)C)C(=O)N[C@H]1C(=O)N[C@@H](CC(N)=O)C(=O)N[C@H]2C(=O)N[C@H]3C(=O)N[C@H](C(=O)N[C@H](C(=O)O)c4cc(O)cc(O)c4-c4cc3ccc4O)[C@H](O)c3ccc(c(Cl)c3)Oc3cc2cc(c3O[C@@H]2O[C@H](CO)[C@@H](O)[C@H](O)[C@H]2O[C@H]2C[C@](C)(N)[C@H](O)[C@H](C)O2)Oc2ccc(cc2Cl)[C@H]1O` [VANCOMYCIN] returned an MIC greater than 128 µg/mL.
In assay [6], `CC(C)(C)c1ccc(NC(=O)c2cc(Cl)cc(Cl)c2O)cc1` registered an IC50 of 67 µM. The MIC in assay [1] stood at 4 µg/mL (≈ 11.8 µM); in assay [2], 8 µg/mL (≈ 23.7 µM); in [4] it was 2 µg/mL (≈ 5.91 µM); in [5], 2 µg/mL (≈ 5.91 µM). In addition, in assay [10], the outcome was inactive.
In turn, `Cc1cc(C(C#N)c2ccc(Cl)cc2)c(Cl)cc1NC(=O)c1cc(Cl)cc(Cl)c1O` (stereo not drawn) came in with an IC50 in assay [6] of 4.8 µM. For the same molecule, in assay [11], the outcome was Active. The MIC in assay [1] stood at 2 µg/mL (≈ 4.17 µM); in [2], 2 µg/mL (≈ 4.17 µM); in [4], 1 µg/mL (≈ 2.08 µM); in [9], 1 µg/mL (≈ 2.08 µM).
In turn, `Cc1cc(C(C#N)c2ccc(Cl)cc2)c(Cl)cc1NC(=O)c1cc(C(F)(F)F)ccc1O` (stereo not drawn) displayed an IC50 in assay [6] of 19 µM. Besides, the MIC in assay [1], in assay [2], in assay [4] and in assay [5] was 1 µg/mL (≈ 2.09 µM) each time. The AG80 in assay [7] came out at 95%.
With `COc1cc(OC)c(O)c(C(=O)Nc2cc(Cl)c(C(C#N)c3ccc(Cl)cc3)cc2C)c1` (stereo not drawn), the IC50 in assay [6] worked out at 250 µM.
Still for that read-out and setting: in the case of `COc1ccc(NC(=O)c2cc(Cl)cc(Cl)c2O)cc1` it was greater than 500 µM.
Consider `O=C(Nc1ccc(Cl)c(C(F)(F)F)c1)c1cc(Cl)cc(Cl)c1O`, for which the IC50 in assay [6] worked out at 50 µM. The MIC came to 1 µg/mL (≈ 2.6 µM) in [1], 0.5 µg/mL (≈ 1.3 µM) in [2], 0.5 µg/mL (≈ 1.3 µM) in assay [4] and 0.25 µg/mL (≈ 0.65 µM) in assay [5]. Also, the result in assay [10] was inactive.
`Cc1cc(C(C#N)c2ccc(Cl)cc2)c(Cl)cc1NC(=O)c1cc(C(F)(F)F)cc(C(F)(F)F)c1O` (stereo not drawn): the IC50 in [6] is 9 µM.

The record behind these values is ChEMBL document CHEMBL1131046, “Substituted salicylanilides as inhibitors of two-component regulatory systems in bacteria” (J Med Chem, 1998).
